Results: ChEMBL document CHEMBL4152290, “1H-Benzo[d]imidazoles and 3,4-dihydroquinazolin-4-ones: Design, synthesis and antitubercular activity” (Eur J Med Chem, 2018)
Values after ≈ are worked out from the molar mass of the structure shown.

What was measured:
[1] = Stability of the compound in PBS containing 10% DMSO at 37 degC measured after 3 hrs by HPLC analysis; type: physicochemical; conditions: read-out: Stability
[2] = system: Mycobacterium tuberculosis; assay: Antitubercular activity against Mycobacterium tuberculosis H37Rv ATCC 27294 after 7 days by resazurin dye based assay; type: functional; conditions: H37Rv ATCC 27294, 168 h
Method in brief: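 Resazurin microtiter MIC in 7H9 with 10% ADC. Two-fold dilutions from 1 mg/mL DMSO stocks span 25.0–0.05, 10.0–0.02 or 0.02–0.0004 µg/mL, with 2.5% DMSO final. Inoculum is bead-declumped culture grown in 7H9/10% OADC/0.05% Tween 80, diluted to OD600 0.006. Plates run 7 days at 37 °C, then 0.01% resazurin for 48 h. MIC is the lowest concentration preventing the blue-to-pink change. Three independent tests.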

[3] = Stability of the compound in PBS containing 10% DMSO at 37 degC measured after 48 hrs by HPLC analysis; type: physicochemical; conditions: read-out: Stability
[4] = Selectivity index, ratio of cytotoxic concentration for human HepG2 cells by neutral red uptake assay to MIC for Mycobacterium tuberculosis H37Rv ATCC 27294; type: toxicity; conditions: read-out: Selectivity Index
[5] = Selectivity index, ratio of cytotoxic concentration for human HepG2 cells by MTT assay to MIC for Mycobacterium tuberculosis H37Rv ATCC 27294; type: toxicity; conditions: read-out: Selectivity Index
[6] = Stability of the compound in PBS containing 10% DMSO at 25 degC measured after 9 hrs by HPLC analysis; type: physicochemical; conditions: buffer
[7] = Cytotoxicity against African green monkey Vero assessed as cell viability at 10 ug/ml after 72 hrs by neutral red uptake assay (reference value: 100%); type: cell-based; conditions: chlorocebus sabaeus, Vero cells; read-out: Activity
Method in brief: (§1)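 Seeding was 2×10^3/well for HepG2 and HaCat and 1×10^3/well for Vero. After 24 h, cells received 10 µg/mL final (2% DMSO) for 72 h at 37 °C, 5% CO2. They were washed with PBS, given neutral red 25 µg/mL in serum-free medium for 3 h, washed, and extracted 30 min with acetic acid/EtOH/water 1:50:49. A540 was read. Viability is relative to 2% DMSO controls; mean ± SEM, three experiments in triplicate.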

Danio rerio [8] = species on record: Danio rerio; assay: Cardiotoxicity in Zebrafish AB embryos assessed as heart beat rate at 15 uM measured at 2 days post fertilization by stereomicroscopic method (reference value: 128.7 to 146.3 bpm); type: organism-based; conditions: in vivo, 48 h
[9] = Stability of the compound in PBS containing 10% DMSO at 25 degC measured after 48 hrs by HPLC analysis; type: physicochemical; conditions: buffer
[10] = Stability of the compound in PBS containing 10% DMSO at 25 degC measured after 12 hrs by HPLC analysis; type: physicochemical; conditions: buffer
[11] = Cytotoxicity against human HaCaT cells assessed as cell viability at 10 ug/ml after 72 hrs by MTT assay (reference value: 100%); type: cell-based; conditions: read-out: Activity
Method in brief: (§2)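 Cells were grown in DMEM with 10% heat-inactivated FBS and penicillin-streptomycin, seeded at 2×10^3/well (HepG2, HaCat) or 1×10^3/well (Vero), then left 24 h. Compound was applied at 10 µg/mL final (2% DMSO) for 72 h at 37 °C, 5% CO2. MTT 1 mg/mL was added for 3 h, formazan dissolved in DMSO, and A595 read. Viability is expressed relative to 2% DMSO wells; mean ± SEM, triplicates, three independent experiments.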

[12] = Cytotoxicity against African green monkey Vero assessed as cell viability at 10 ug/ml after 72 hrs by MTT assay (reference value: 100%); type: cell-based; conditions: chlorocebus sabaeus, Vero cells; read-out: Activity; method in brief: as §2
[13] = Cytotoxicity against human HepG2 cells assessed as cell viability at 10 ug/ml after 72 hrs by MTT assay (reference value: 100%); type: cell-based; conditions: read-out: Activity; method in brief: as §2
[14] = Cytotoxicity against human HaCaT cells assessed as cell viability at 10 ug/ml after 72 hrs by neutral red uptake assay (reference value: 100%); type: cell-based; conditions: read-out: Activity; method in brief: as §1
[15] = Stability of the compound in PBS containing 10% DMSO at 37 degC measured immediately by HPLC analysis; type: physicochemical; conditions: read-out: Stability
[16] = Stability of the compound in PBS containing 10% DMSO at 37 degC measured after 9 hrs by HPLC analysis; type: physicochemical; conditions: PBS containing 10% DMSO; read-out: Stability
[17] = Selectivity index, ratio of cytotoxic concentration for African green monkey Vero cells by MTT assay to MIC for Mycobacterium tuberculosis H37Rv ATCC 27294; type: toxicity; conditions: read-out: Selectivity Index
Danio rerio [18] = species on record: Danio rerio; assay: Toxicity in Zebrafish AB embryos assessed as effect on larval survival rate at 3 to 20 uM; type: organism-based; conditions: in vivo
Method in brief: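 Wild-type AB zebrafish embryos are exposed from 2 hpf to 5 dpf at 3.0, 15.0 and 20.0 µM in fish water with 1% DMSO, at 28 °C on a 14/10 h light-dark cycle. Controls are fish water alone and 1% DMSO. Survival and hatching are checked daily under a stereomicroscope.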

Danio rerio [19] = species on record: Danio rerio; assay: Cardiotoxicity in Zebrafish AB embryos assessed as heart beat rate at 20 uM measured at 5 days post fertilization by stereomicroscopic method (reference value: 148.1 to 158.2 bpm); type: organism-based; conditions: in vivo, 120 h
[20] = Selectivity index, ratio of cytotoxic concentration for human HaCaT cells by MTT assay to MIC for Mycobacterium tuberculosis H37Rv ATCC 27294; type: toxicity; conditions: read-out: Selectivity Index
[21] = Stability of the compound in PBS containing 10% DMSO at 25 degC measured after 24 hrs by HPLC analysis; type: physicochemical; conditions: buffer
Danio rerio [22] = species on record: Danio rerio; assay: Cardiotoxicity in Zebrafish AB embryos assessed as heart beat rate at 20 uM measured at 2 days post fertilization by stereomicroscopic method (reference value: 128.7 to 146.3 bpm); type: organism-based; conditions: in vivo, 48 h
Danio rerio [23] = species on record: Danio rerio; assay: Cardiotoxicity in Zebrafish AB embryos assessed as heart beat rate at 15 uM measured at 5 days post fertilization by stereomicroscopic method (reference value: 148.1 to 158.2 bpm); type: organism-based; conditions: in vivo, 120 h
[24] = Stability of the compound in PBS containing 10% DMSO at 25 degC measured immediately by HPLC analysis; type: physicochemical; conditions: read-out: Stability
Danio rerio [25] = species on record: Danio rerio; assay: Cardiotoxicity in Zebrafish AB embryos assessed as heart beat rate at 3 uM measured at 2 days post fertilization by stereomicroscopic method (reference value: 128.7 to 146.3 bpm); type: organism-based; conditions: in vivo, 48 h
[26] = Cytotoxicity against human HepG2 cells assessed as cell viability at 10 ug/ml after 72 hrs by neutral red uptake assay (reference value: 100%); type: cell-based; conditions: read-out: Activity; method in brief: as §1
Danio rerio [27] = species on record: Danio rerio; assay: Induction of neurological impairment in Zebrafish AB embryos assessed as alteration in locomotor activity by measuring swimming activity at 3 to 20 uM measured at 5 days post fertilization; type: organism-based; conditions: in vivo, 120 h
Method in brief: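 Larvae were exposed from 2 hpf in fish water with 1% DMSO. At 5 dpf each larva was placed singly in a well of water or treatment solution. After 1 min acclimation, it was video-tracked for 5 min at 15 positions/s, and distance travelled was scored.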

With O=C(CSc1nc2ccccc2c(=O)[nH]1)NCC1CCCCC1 as the molecule, how does the remaining at 3 h [1] read?
Its remaining at 3 h is 106%.

And the MIC [2]?
Its MIC is 0.94 µM (≈ 0.312 µg/mL).

What about the remaining at 48 h [3] of the same molecule?
Its remaining at 48 h is 105%.

And the selectivity ratio [4]?
The selectivity ratio was ≤ 32.

What about the selectivity ratio [5] of the same molecule?
The selectivity ratio was ≤ 32.

What about the Stability [6] of the same molecule?
The Stability was 116%.

What about the viability at 72 h, 10 ug/ml [7] of the same molecule?
Its viability at 72 h, 10 ug/ml is 97%.

And the Activity (Danio rerio [8])?
The Activity was 143.2 bpm.

And the Stability [9]?
Its Stability is 125%.

And the Stability [10]?
Its Stability is 112%.

And the viability at 72 h, 10 ug/ml [11]?
The viability at 72 h, 10 ug/ml was 98%.

And the viability at 72 h, 10 ug/ml [12]?
Its viability at 72 h, 10 ug/ml is 89%.

What about the viability at 72 h, 10 ug/ml [13] of the same molecule?
The viability at 72 h, 10 ug/ml was 79%.

What about the viability at 72 h, 10 ug/ml [14] of the same molecule?
Its viability at 72 h, 10 ug/ml is 88%.

What about the remaining at 0 h [15] of the same molecule?
The remaining at 0 h was 100%.

And the remaining at 9 h [16]?
Its remaining at 9 h is 112%.

And the selectivity ratio [17]?
Its selectivity ratio is ≤ 32.

And the Activity (Danio rerio [18])?
Its Activity is “Non-Toxic”.

What about the Activity (Danio rerio [19]) of the same molecule?
Its Activity is 152.5 bpm.

And the selectivity ratio [20]?
Its selectivity ratio is ≤ 32.

What about the Stability [21] of the same molecule?
The Stability was 114%.

And the Activity (Danio rerio [22])?
The Activity was 152.6 bpm.

And the Activity (Danio rerio [23])?
Its Activity is 158.9 bpm.

What about the remaining at 0 h [24] of the same molecule?
Its remaining at 0 h is 100%.

And the Activity (Danio rerio [25])?
The Activity was 140.7 bpm.

And the viability at 72 h, 10 ug/ml [26]?
The viability at 72 h, 10 ug/ml was 97%.

And the Activity (Danio rerio [27])?
The Activity was “Non-Toxic”.
